MC4R antagonist: MC4R antagonists of cAMP signaling, primary screen, cell-based, TR-FRET, antagonist arm of biased-ligand search; MC4R-expressing cells, MTII-stimulated cAMP, LANCE TR-FRET; inhibition, % at 6.5 µM; AID 540295, 2011; 0.48% of 360,000 active; Melanocortin receptor 4 (Homo sapiens), P32245;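 active means inhibition above its plate's cutoff, the mean of tested wells on that plate plus 3 SD, cut at about 29% in these data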;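 further: 0% = Melanotan II alone and 100% = Melanotan II plus saturating MCL0020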
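Material: U2OS-MC4R stable cell line | Reagent: Melanotan II challenge after compound preincubation | Doses: One concentration, 6.5 µM nominal | Incubation: 30-min compound preincubation, 1-h Melanotan II challenge, 1-h detection, room temperature | Signal: TR-FRET cAMP assay | Replicates: One well per compound, no replicates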
MC4R barr agon: MC4R agonists recruiting beta-arrestin, primary screen, cell-based, luminescence, agonist arm of biased-ligand search. 0.98% of 360,000 active. Melanocortin receptor 4 (Homo sapiens), P32245. U2OS MC4R beta-arrestin complementation; percent of melanotan II response, DMSO zero. activation, % at 8.9 µM;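 active means activation above a per-plate cutoff, the mean activation of sample wells on that plate plus 3 SD, cut at about 8% in these data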
Hep lipid drop: inhibitors of hepatocyte lipid droplet formation, primary screen, imaging, high-throughput imaging, BODIPY stain. AML12 mouse hepatocytes, oleate lipid droplets. inhibition, % at 6.5 µM. 0.4% of 240,000 active;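 active means lipid droplet intensity inhibited by at least 50%, with more than 500 cells counted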
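Assay system: AML12 hepatocytes (mouse) / Also added: 100 µM oleic acid challenge / Times: overnight treatment with compound plus oleate / Detection: high-content imaging of BODIPY-stained droplets and DAPI nuclei / Evaluation: % inhibition of lipid droplet signal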
m5-HT2A agonist: mouse Htr2a agonists via beta-arrestin recruitment, primary screen, cell-based, luminescence. 5-hydroxytryptamine receptor 2A (Mus musculus), P35363. CHO-K1 mHTR2A beta-arrestin complementation; percent of 30 µM serotonin response. activation, % at 7.6 µM. 0.66% of 360,000 active;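 active means activation above a run cutoff, the mean activation of all tested compounds plus 3 SD, cut at about 14% in these data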;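 further: 0% = plate median of compound wells and 100% = 30 µM serotonin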
PREPL inh: PREPL enzyme inhibitors, primary screen, biochemical, fluorescence polarization; Prolyl endopeptidase-like (Homo sapiens), Q4J6C6; AID 2751, 2010; inhibition, % at 5.96 µM; recombinant PREPL, fluorescence polarization activity-based probe; 0.68% of 320,000 active; in the data active means inhibition above about 43%;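 further: 0% = enzyme with DMSO and 100% = wells lacking enzyme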
NTR1 agonist: agonists of human NTR1, primary screen, imaging, U2OS cells, beta-arrestin-GFP, high content; Neurotensin receptor type 1 (Homo sapiens), P30989; NTR1-U2OS beta-arrestin-GFP spot imaging, agonist mode; activation, % at 20 µM; 0.17% of 330,000 active;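 active means activation at or above 40% of the spot to cytoplasm intensity ratio, with at least 20 cells analyzed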;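 further: 0% = DMSO without peptide and 100% = 100 nM NTR1 peptide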
Target sequence (P30989 whole entry, looked up): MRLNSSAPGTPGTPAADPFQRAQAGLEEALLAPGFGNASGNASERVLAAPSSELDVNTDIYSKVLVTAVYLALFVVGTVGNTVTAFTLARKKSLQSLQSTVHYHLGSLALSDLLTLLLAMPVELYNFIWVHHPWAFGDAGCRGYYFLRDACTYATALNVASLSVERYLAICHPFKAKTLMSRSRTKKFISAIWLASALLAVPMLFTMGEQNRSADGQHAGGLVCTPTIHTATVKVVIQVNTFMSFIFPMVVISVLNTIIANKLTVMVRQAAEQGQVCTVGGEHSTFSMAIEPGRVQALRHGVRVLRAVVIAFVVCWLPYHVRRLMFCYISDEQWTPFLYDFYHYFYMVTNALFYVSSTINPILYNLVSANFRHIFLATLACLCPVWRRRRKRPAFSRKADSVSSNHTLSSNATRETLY
MOR ag counter: OPRM1 agonists via beta-arrestin recruitment, confirmation, counter-screen for mouse HTR2A agonist project, cell-based, luminescence, single concentration. 5.3% of 2,300 active. activation, % at 9.3 µM. U2OS OPRM1 beta-arrestin PathHunter; DMSO 0%, DAMGO 9.3 µM 100%. shares compounds with m5-HT2A agonist;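 active means mean activation above the mean of DMSO-only wells plus 3 SD, cut at about 0.5% in these data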
m5-HT2A ag conf: mouse HTR2A agonists, beta-arrestin recruitment, confirmation, cell-based, luminescence, CHO-K1 PathHunter, triplicate; shares compounds with m5-HT2A agonist; DMSO 0%, 30 µM serotonin 100%; activation, % at 7.6 µM; 19% of 2,300 active; AID 624381, 2012;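 active means mean activation across triplicates above the hit threshold derived in the original primary screen, cut at about 15% in these data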
Numbers without * were called inactive; · = no result shown. An excerpt weighted towards active compounds, which were near 2.7% of everything screened.

SMILES	MC4R antagonist	MC4R barr agon	Hep lipid drop	m5-HT2A agonist	PREPL inh	NTR1 agonist	MOR ag counter	m5-HT2A ag conf
CS(=O)(=O)c1ccc(C(=O)Nc2ccc(N3CCCCC3)cc2)c(Cl)c1	-4	-1	·	-3	3	0	·	·
CN(C(=O)c1cccc(NC(=O)Cc2ccc(NC(=O)C3CCCN(C(=O)CCc4ccccc4)C3)cc2)c1)C1CC1 (stereo unspecified)	0	0	·	16*	·	·	1.1*	-1
Cc1cc(C(=O)N2CCN(c3ccccc3)CC2)no1	-5	1	·	1	3	1	·	·
CCOc1ccc(-c2cc(C(=O)N3CCCC3)c3ccccc3n2)cc1	-1	-2	8	15*	9	0	-1	-2
CCC1=C(OC(=O)N(CC)CC)N2C(=O)OC(=NCCOC)[C@]2(Cc2ccccc2)[C@H]2C1=CC[C@H]1C(=O)N(CC)C(=O)[C@H]12	7	-1	7	2	-1	0	·	·
COC(=O)c1cc(OC)c(OC)cc1N	0	0	4	-2	5	-1	·	·
C=CCOc1cccn2c(N(C)C(=O)c3ccccc3F)c(CC)nc12	1	-1	·	16*	·	·	0	-2
CNS(=O)(=O)c1ccc(C(C)(C)C)cc1	13	-2	2	-5	-1	1	·	·
O=[N+]([O-])c1ccc(CSc2nnc(-c3cccnc3)o2)cc1	-1	-1	-1	0	·	-1	·	·
NC(=O)CSc1nnc(NC(=O)C23CC4CC(CC(C4)C2)C3)s1	-1	0	11	-4	1	2	·	·
CC(C)(C)Cc1c(-c2ccc(Br)cc2)nc2ccc(Br)cn12	-4	4	·	1	·	·	·	·
COc1cc(CNC2CCCC2)cc(Cl)c1OCc1ccc(F)cc1	-4	6	-11	18*	-36	2	0.8*	4
Cc1ccc(C)c(CN2CCN(c3ncccn3)CC2)c1	-1	0	0	17*	0	0	0	62*
CCC1=C(OC(=O)N(CC)CC)N2C(=O)OC(=NCC3CC3)[C@]2(Cc2ccccc2)[C@H]2C1=CC[C@H]1C(=O)N(CC)C(=O)[C@H]12	5	0	-4	18*	-1	6	0.9*	4
Cc1cccc(N2C(=O)C3C4C=CC(C4)C3C2=O)c1 (stereo unspecified)	7	-3	·	22*	8	-1	0	0
O=C(COC(=O)[C@H](Cc1ccccc1)NC(=O)c1ccco1)Nc1ccccc1	13	-2	·	-7	8	5	·	·
CC(=O)c1ccc(NC(=O)C(C)O/N=C(\N)c2ccccc2)cc1 (stereo unspecified)	6	1	·	15*	6	1	-1	-4
CC1(C)NC(=S)NC1=S	0	-1	·	17*	·	·	-1	-2
COc1cc([N+](=O)[O-])cc(/C=N/NC(=O)Cn2nc(C)cc2C)c1O	2	-1	5	-20	-1	-1	·	·
CC(NC(=O)CN(c1ccccc1F)S(C)(=O)=O)c1ccccc1 (stereo unspecified)	8	0	9	-2	-8	-1	·	·
O=C(O)/C=C/C(=O)Nc1cc(F)ccc1F	-1	1	·	2	10	0	·	·
O=C(NC1CCN(Cc2ccccc2)CC1)c1ccc(CS(=O)c2ccccc2Cl)o1 (stereo unspecified)	4	1	·	-14	·	·	·	·
CCN(C(=O)COC(=O)c1ccc(=O)n(Cc2ccccc2)n1)C1CCS(=O)(=O)C1 (stereo unspecified)	3	-2	·	7	·	0	·	·
CCOc1ccc(/C=N/N2C(C)CCCC2C)cc1 (stereo unspecified)	-1	-2	6	17*	16	0	-1	-2
O=C(CCN1N=C(c2ccccc2)CCC1=O)NC1CCCC1	5	-2	-7	19*	7	0	-1	-3
SMILES	MC4R antagonist	MC4R barr agon	Hep lipid drop	m5-HT2A agonist	PREPL inh	NTR1 agonist	MOR ag counter	m5-HT2A ag conf
COc1ccccc1N1CCN(Cc2cc(=O)c(OCC(=O)NC(C)C)co2)CC1	1	-2	6	7	0	0	·	·
CCN1CCN(C(CNS(=O)(=O)c2ccc(OC)c(C)c2)c2cccnc2)CC1 (stereo unspecified)	-5	-2	-5	20*	24	1	-1	-3
COc1ccccc1-c1nc2c(c(SCC(=O)N3CCCCC3)n1)Cc1c(CO)cnc(C)c1O2	-5	-3	-11	15*	14	2	0	-3
CN(C)S(=O)(=O)c1cc(NC(=O)CN2CCN(c3ccccc3)CC2)ccc1Cl	10	-2	-1	18*	15	-2	-1	45*
COc1ccc(C(=O)NCCn2cc(SCC(=O)N3CCOCC3)c3ccccc32)cc1	15	1	·	3	-1	0	·	·
CSCCC(c1nc2ccccc2[nH]1)n1c(-c2cc(C(F)(F)F)cc(C(F)(F)F)c2)nc2ccccc21 (stereo unspecified)	·	·	·	19*	·	·	0.8*	7
CCn1c(CNC(=O)c2ccco2)nnc1SCC(=O)Nc1cc(C)c(C)cc1Br	4	1	20	15*	-2	1	1.0*	4
COc1ccc(CCC(=O)NCCS(=O)(=O)N2CCN(c3ccc(F)cc3)CC2)cc1	9	0	·	-2	7	0	·	·
CC1CCN(CCCn2c(SCC(=O)Nc3ccccc3Cl)nc3ccccc3c2=O)CC1	10	1	-32	43*	-6	-1	0	24*
CCOc1ccc(/C=C\c2nc(O)c([N+](=O)[O-])c(=O)[nH]2)cc1OCC	9	0	-1	15*	0	0	-1	-3
